Measurements taken from ChEMBL document CHEMBL4814013, “Scaffold repurposing of fendiline: Identification of potent KRAS plasma membrane localization inhibitors” (Eur J Med Chem, 2021).
Values belong to the compound of their own block, whether it stands above or below them. Calls of active or inactive are those of the source. The rule behind the calls is not given here.

Assays:
[1] = Inhibition of ASM in dog MDCK cells co-expressing recombinant full length mGFP-tagged KRAS G12V mutant and mCherry-CAAX assessed as reduction in plasma membrane localization of KRAS mutant incubated for 48 hrs by confocal microscopic analysis; format: cell membranes, Canis lupus familiaris
Method in brief: (§1)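 MDCK cells stably co-expressing mGFP-KRAS G12V or mGFP-LactC2 with mCherry-CAAX (HRAS 179–189 C181S/C184S) grown on coverslips in DMEM/10% FBS. Treated 48 h with 0.1% DMSO or graded drug, fixed in 4% paraformaldehyde, then quantitative confocal imaging. Mislocalization scored as the Manders fraction of mCherry-CAAX co-localizing with the GFP probe. IC50 and Emax from three independent experiments.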

MDCK [2] = assay: Inhibition of ASM in dog MDCK cells co-expressing recombinant full length mGFP-tagged KRAS G12V mutant and mCherry-CAAX assessed as reduction in plasma membrane localization of KRAS mutant incubated for 48 hrs by confocal microscopic analysis relative to control; format: cell membranes; conditions: Canis lupus familiaris; method in brief: as §1
MDCK [3] = assay: Cytotoxicity against dog MDCK cells at 30 uM; format: functional, cell-based; conditions: Canis lupus familiaris
MDCK [4] = assay: Reduction in expression of human GFP-tagged ASM transfected in dog MDCK cells at 5 uM incubated for 48 hrs by western blot analysis; format: functional, cell-based; conditions: Canis lupus familiaris
Method in brief: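 SMPD1-GFP-expressing MDCK cells treated 48 h with 5 µM compound, washed in cold PBS and lysed in Tris pH 7.5 buffer with NaF, EGTA, DTT, vanadate, 1% NP40 and protease inhibitors. 20 µg of protein resolved by SDS-PAGE and immunoblotted. Signals detected by enhanced chemiluminescence and quantified by densitometry.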

MDCK [5] = assay: Inhibition of ASM in dog MDCK cells co-expressing recombinant full length mGFP-tagged KRAS G12V mutant and mCherry-CAAX assessed as reduction in plasma membrane localization of KRAS mutant at 1 uM incubated for 48 hrs followed by incubation with recombinant ASM in continued presence of compound for 60 mins by confocal microscopic analysis; format: cell membranes; conditions: Canis lupus familiaris, time 49.0 hrs
Method in brief: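 MDCK cells stably co-expressing mGFP-KRAS G12V and mCherry-CAAX seeded on glass coverslips and grown 48 h with or without compound. Medium then replaced with fresh medium containing 2 units/mL recombinant ASM, drug continued, for 60 min. Cells mounted in mowiol and imaged by confocal microscopy. Mislocalization scored by Manders coefficient.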

MEF [6] = assay: Cytotoxicity against mouse MEF cells expressing BRAF V600E mutant and wild type KRAS assessed as reduction in cell growth incubated for 72 hrs by CyQuant proliferation assay; format: functional, cell-based
Method in brief: (§2)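 Cells seeded in 96-well plates; after 24 h fresh growth medium with 0.1% DMSO vehicle or drug added (highest dose 30 µM for cancer lines), grown 72 h at 37 °C, 5% CO2. Live cell number measured by CyQUANT fluorescence. IC50 from three independent experiments. MEFs were isogenic lines carrying oncogenic BRAF or KRAS.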

MEF [7] = assay: Antiproliferative activity against mouse MEF cells expressing KRAS G12V mutant assessed as reduction in cell growth incubated for 72 hrs by CyQuant proliferation assay; format: functional, cell-based; method in brief: as §2
MEF [8] = assay: Antiproliferative activity against mouse MEF cells expressing KRAS G12D mutant assessed as reduction in cell growth incubated for 72 hrs by CyQuant proliferation assay; format: functional, cell-based; method in brief: as §2
BXPC-3 = assay: Antiproliferative activity against human BXPC-3 cells expressing wild type KRAS assessed as reduction in cell growth incubated for 72 hrs by CyQuant proliferation assay; format: functional, cell-based; conditions: BXPC-3, 72 h; method in brief: as §2
MIA PaCa-2 = assay: Antiproliferative activity against human MIA PaCa-2 cells expressing KRAS mutant assessed as reduction in cell growth incubated for 72 hrs by CyQuant proliferation assay; format: functional, cell-based; conditions: MIA PaCa-2, 72 h; method in brief: as §2
[9] = Antiproliferative activity against human MOH cells expressing KRAS mutant assessed as reduction in cell growth incubated for 72 hrs by CyQuant proliferation assay; format: functional, cell-based; method in brief: as §2
[10] = Antiproliferative activity against human MPANC96 cells expressing KRAS mutant assessed as reduction in cell growth incubated for 72 hrs by CyQuant proliferation assay; format: functional, cell-based; conditions: MPANC96, 72 h; method in brief: as §2
Ishikawa = assay: Antiproliferative activity against human Ishikawa cells expressing wild type KRAS assessed as reduction in cell growth incubated for 72 hrs by CyQuant proliferation assay; format: functional, cell-based; method in brief: as §2
HEC-1B cell line = assay: Antiproliferative activity against human HEC-1B cells expressing mutant KRAS assessed as reduction in cell growth incubated for 72 hrs by CyQuant proliferation assay; format: functional, cell-based; method in brief: as §2
Caco-2 = assay: Antiproliferative activity against human Caco-2 cells expressing wild type KRAS assessed as reduction in cell growth incubated for 72 hrs by CyQuant proliferation assay; format: functional, cell-based; conditions: Caco-2, 72 h; method in brief: as §2
SK-CO-1 = assay: Antiproliferative activity against human SK-CO-1 cells expressing mutant KRAS assessed as reduction in cell growth incubated for 72 hrs by CyQuant proliferation assay; format: functional, cell-based; conditions: SK-CO-1, 72 h; method in brief: as §2
NCI-H1975 = assay: Antiproliferative activity against human NCI-H1975 cells expressing wild type KRAS assessed as reduction in cell growth incubated for 72 hrs by CyQuant proliferation assay; format: functional, cell-based; conditions: NCI-H1975, 72 h; method in brief: as §2
NCI-H522 = assay: Antiproliferative activity against human NCI-H522 cells expressing wild type KRAS assessed as reduction in cell growth incubated for 72 hrs by CyQuant proliferation assay; format: functional, cell-based; conditions: NCI-H522, 72 h; method in brief: as §2
NCI-H1299 = assay: Antiproliferative activity against human NCI-H1299 cells expressing wild type KRAS assessed as reduction in cell growth incubated for 72 hrs by CyQuant proliferation assay; format: functional, cell-based; conditions: NCI-H1299, 72 h; method in brief: as §2
KLE = assay: Antiproliferative activity against human KLE cells expressing wild type KRAS assessed as reduction in cell growth upto 30 uM incubated for 72 hrs by CyQuant proliferation assay; format: functional, cell-based; conditions: dose microM <=30, time 72.0 hrs; method in brief: as §2
ESS-1 = assay: Antiproliferative activity against human ESS-1 cells expressing wild type KRAS assessed as reduction in cell growth upto 30 uM incubated for 72 hrs by CyQuant proliferation assay; format: functional, cell-based; conditions: dose microM <=30, time 72.0 hrs; method in brief: as §2
Caenorhabditis elegans = assay: In vivo inhibition of KRAS signaling in Caenorhabditis elegans lin-1 L1 harboring let60 […] mutant assessed as reduction in multi-vulva phenotype measured after 4 to 5 days culturing in buffer containing Escherichia coli OP50 by DIC/Nomarski microscopic analysis; format: functional, organism-based; conditions: dose 0.1-30 µM, time 4-5 day
Method in brief: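 let-60 (n1046) or lin-1 L1 larvae cultured in M9 buffer with E. coli OP50 plus DMSO vehicle or compound at 0.1, 0.3, 1, 3, 10 or 30 µM. After 4–5 days, adults were scored for multi-vulva by DIC/Nomarski microscopy.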

MDCK [11] = assay: Inhibition of ASM in dog MDCK cells co-expressing recombinant full length GFP-tagged LactC2 and mCherry-CAAX assessed as reduction in plasma membrane localization of LactC2 incubated for 48 hrs by confocal microscopic analysis; format: cell membranes; conditions: Canis lupus familiaris; method in brief: as §1
[12] = molecular target: T1, Sphingomyelin phosphodiesterase (Homo sapiens) (UniProt P17405); assay: Inhibition of human GFP-tagged ASM expressed in dog MDCK cells using sphingomyelin as substrate at 5 uM incubated for 48 hrs by Amplex Red dye based fluorescence analysis; format: cell-based
T1 sequence (whole entry): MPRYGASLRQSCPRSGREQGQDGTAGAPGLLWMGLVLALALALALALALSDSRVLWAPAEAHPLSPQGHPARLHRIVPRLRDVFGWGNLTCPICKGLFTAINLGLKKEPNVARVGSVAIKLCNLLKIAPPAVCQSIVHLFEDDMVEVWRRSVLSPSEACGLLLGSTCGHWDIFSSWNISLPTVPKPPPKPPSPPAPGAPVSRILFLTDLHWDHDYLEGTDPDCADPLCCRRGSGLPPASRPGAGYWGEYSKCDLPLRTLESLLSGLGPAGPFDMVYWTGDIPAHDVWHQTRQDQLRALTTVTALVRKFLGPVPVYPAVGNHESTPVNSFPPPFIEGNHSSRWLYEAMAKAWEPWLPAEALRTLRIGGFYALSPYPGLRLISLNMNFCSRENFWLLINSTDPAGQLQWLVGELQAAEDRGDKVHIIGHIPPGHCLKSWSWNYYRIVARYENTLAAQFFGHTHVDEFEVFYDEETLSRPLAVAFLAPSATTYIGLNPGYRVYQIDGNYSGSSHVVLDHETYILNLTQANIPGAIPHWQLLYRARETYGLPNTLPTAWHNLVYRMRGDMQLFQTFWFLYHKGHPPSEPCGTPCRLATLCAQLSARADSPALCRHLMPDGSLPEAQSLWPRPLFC
Method in brief: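 MDCK cells stably expressing human SMPD1-GFP treated 48 h at 5 µM. Whole-cell lysate, made without DTT, mixed with 50 mM sodium acetate pH 5.0 plus sphingomyelin and held 1 h at 37 °C. pH then raised to 7.4 with Amplex Red mix (100 µM Amplex Red, 2 U/mL HRP, 0.2 U/mL choline oxidase, 8 U/mL alkaline phosphatase, 100 mM Tris pH 8.0), 60 min at 37 °C. Fluorescence read at Ex 540/Em 590 nm. Controls: 0.1 U/mL SMase (positive), buffer alone (negative).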

Compound: COc1ccc([C@@H](C)N(CC=C(c2ccccc2)c2ccccc2)CCN2CCCCC2)cc1
IC50 [1]: 600 nM | Emax (MDCK [2]): 0.83 | Activity (MDCK [3]): Active

Compound: CCN(CC=C(c1ccccc1)c1ccccc1)[C@H](C)c1ccc(OC)cc1
IC50 [1]: 10600 nM | Emax (MDCK [2]): 0.84 | Activity (MDCK [3]): inactive

Compound: C=CCN(CCN1CCN(C)CC1)[C@H](C)c1ccc(OC)cc1
IC50 [1]: 59300 nM | Emax (MDCK [2]): 0.76 | Activity (MDCK [3]): inactive

Compound: COc1ccc([C@@H](C)N(CC=C(c2ccccc2)c2ccccc2)CCF)cc1
IC50 [1]: 10100 nM | Emax (MDCK [2]): 0.52 | Activity (MDCK [3]): inactive

Compound: COc1ccc([C@H](C)N(CC=C(c2ccccc2)c2ccccc2)CCN2CCN(C)CC2)cc1
IC50 [1]: 1200 nM | Emax (MDCK [2]): 0.83 | Activity (MDCK [3]): Active

Compound: COc1ccc([C@@H](C)N(CC=C(c2ccccc2)c2ccccc2)CCN2CCN(C)CC2)cc1
IC50 [1]: 100 nM | Emax (MDCK [2]): 0.75 | Activity (MDCK [3]): Active | inhibition (MDCK [4]): Active | inhibition (MDCK [5]): inactive | IC50 (MEF [6]): 7.5 µM | IC50 (MEF [7]): 2700 nM | IC50 (MEF [8]): 3.7 µM | IC50 (BXPC-3): 5.7 µM | IC50 (MIA PaCa-2): 3000 nM | IC50 [9]: 3.7 µM | IC50 [10]: 4.2 µM | IC50 (Ishikawa): > 30 µM | IC50 (HEC-1B cell line): 3.3 µM | IC50 (Caco-2): 5.1 µM | IC50 (SK-CO-1): 3.3 µM | IC50 (NCI-H1975): > 30 µM | IC50 (NCI-H522): 28.2 µM | IC50 (NCI-H1299): 8.2 µM | Activity (KLE): inactive | Activity (ESS-1): inactive | inhibition (Caenorhabditis elegans): Dose-Dependent Effect | inhibition (MDCK [11]): Active | inhibition [12]: Active

Compound: C[C@H](c1ccc(F)cc1)N(CC=C(c1ccccc1)c1ccccc1)CCN1CCN(C)CC1
IC50 [1]: 1500 nM | Emax (MDCK [2]): 0.83 | Activity (MDCK [3]): Active

Compound: COc1ccc([C@@H](C)N(C)CC=C(c2ccccc2)c2ccccc2)cc1
IC50 [1]: 3300 nM | Emax (MDCK [2]): 0.75 | Activity (MDCK [3]): inactive

Compound: COc1cccc([C@@H](C)N(CC=C(c2ccccc2)c2ccccc2)CCN2CCN(C)CC2)c1
IC50 [1]: 2800 nM | Emax (MDCK [2]): 0.75 | Activity (MDCK [3]): Active

Continued by falling IC50 [1], values first:

IC50 [1]: 7700 nM | Emax (MDCK [2]): 0.81
Compound: COc1ccc([C@@H](C)N(CC=C(c2ccccc2)c2ccccc2)CCN2CCNC(=O)C2)cc1
Activity (MDCK [3]): inactive

IC50 [1]: 3800 nM | Emax (MDCK [2]): 0.7
Compound: C[C@H](c1ccc(Cl)cc1)N(CC=C(c1ccccc1)c1ccccc1)CCN1CCN(C)CC1
Activity (MDCK [3]): Active

IC50 [1]: 1300 nM | Emax (MDCK [2]): 0.86
Compound: COc1ccc([C@@H](C)N(CC=C(c2ccccc2)c2ccccc2)CCN2CCNCC2)cc1
Activity (MDCK [3]): Active

IC50 [1]: 1100 nM | Emax (MDCK [2]): 0.73
Compound: COc1ccc([C@@H](C)N(CC=C(c2ccccc2)c2ccccc2)CC(=O)N2CCN(C)CC2)cc1
Activity (MDCK [3]): inactive
